According to ChEMBL document CHEMBL3425464, “HM30181 Derivatives as Novel Potent and Selective Inhibitors of the Breast Cancer Resistance Protein (BCRP/ABCG2)” (J Med Chem, 2015):

Target: T1, Broad substrate specificity ATP-binding cassette transporter ABCG2 (Homo sapiens, UniProt Q9UNQ0)
T1 sequence (Q9UNQ0 whole entry): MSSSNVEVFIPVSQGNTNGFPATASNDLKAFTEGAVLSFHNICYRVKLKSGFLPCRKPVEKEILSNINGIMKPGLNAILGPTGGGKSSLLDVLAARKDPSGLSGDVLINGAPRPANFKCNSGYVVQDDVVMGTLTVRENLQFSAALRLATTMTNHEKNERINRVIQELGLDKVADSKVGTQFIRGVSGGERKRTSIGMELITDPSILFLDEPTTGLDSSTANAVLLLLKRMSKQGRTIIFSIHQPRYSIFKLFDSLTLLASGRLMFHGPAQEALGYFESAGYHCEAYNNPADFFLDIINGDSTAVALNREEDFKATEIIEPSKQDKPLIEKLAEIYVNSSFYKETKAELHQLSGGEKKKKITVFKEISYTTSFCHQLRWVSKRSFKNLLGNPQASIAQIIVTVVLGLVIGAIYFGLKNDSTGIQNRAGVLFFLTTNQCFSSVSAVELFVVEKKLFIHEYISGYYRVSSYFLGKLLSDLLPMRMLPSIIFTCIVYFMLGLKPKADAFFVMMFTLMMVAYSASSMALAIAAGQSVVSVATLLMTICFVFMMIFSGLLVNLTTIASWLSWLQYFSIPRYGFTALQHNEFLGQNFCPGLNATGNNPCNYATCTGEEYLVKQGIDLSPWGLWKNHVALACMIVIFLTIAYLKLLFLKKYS
Assay: Inhibition of GFP-tagged human BCRP expressed in MDCK2 cells pre-incubated for 30 mins followed by Hoechst 33342 addition and further incubated for 120 mins by Hoechst 33342 accumulation assay
Format: cell-based, MDCK-II
Conditions: not given; call rule not given here
Summary of the method: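 MDCK II cells stably carrying human BCRP cDNA C-terminally fused to GFP are washed in KHB, pH 7.4. About 30,000 cells/well are preincubated 30 min at 37 °C with compound up to 10 μM (DMSO ≤0.1%, methanol ≤5% for poorly soluble compounds). Hoechst 33342 is added from a 10 μM solution, and fluorescence (ex 355/em 460) is read every 60 s for 120 min. The steady-state mean (100–109 min) is fitted to a four-parameter logistic curve.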

Row | Compound | IC50
1 | CCOc1ccc(-n2nnc(-c3ccccc3NC(=O)c3ccc(OC)c(OC)c3)n2)cc1 | 201 nM
2 | COc1ccccc1-n1nnc(-c2ccccc2NC(=O)c2ccc(C(F)(F)F)cc2)n1 | 451 nM
3 | COc1ccc(-n2nnc(-c3ccccc3NC(=O)c3ccc(OC)c(OC)c3)n2)cc1 | 117 nM
4 | COc1ccccc1-n1nnc(-c2ccccc2NC(=O)c2ccc([N+](=O)[O-])cc2)n1 | 261 nM
5 | CCCc1ccc(-n2nnc(-c3ccccc3NC(=O)c3ccc([N+](=O)[O-])cc3)n2)cc1 | 184 nM
6 | Cc1ccc(-n2nnc(-c3ccccc3NC(=O)c3ccc([N+](=O)[O-])cc3)n2)cc1 | 100 nM
7 | Cc1ccc(-n2nnc(-c3ccccc3NC(=O)c3ccc(C(F)(F)F)cc3)n2)cc1 | 137 nM
8 | COc1ccc(C(=O)Nc2ccccc2-c2nnn(-c3ccccc3OC)n2)cc1 | 180 nM
9 | O=C(Nc1ccccc1C(=O)Nc1ccc(CCN2CCc3ccccc3C2)cc1)c1cnc2ccccc2c1 | 721 nM
10 | CCCc1ccc(C(=O)Nc2ccccc2-c2nnn(-c3ccc(OC)cc3)n2)cc1 | 79.4 nM
11 | COc1cccc(-n2nnc(-c3ccccc3NC(=O)c3ccc(C(F)(F)F)cc3)n2)c1 | 11200 nM

Test system: not listed separately
Assay: Solubility in water
Format: physicochemical
Conditions: buffer

Row | Compound | solubility
12 | CCOc1ccc(-n2nnc(-c3ccccc3NC(=O)c3ccc(OC)c(OC)c3)n2)cc1 | Insoluble
13 | COc1ccccc1-n1nnc(-c2ccccc2NC(=O)c2ccc(C(F)(F)F)cc2)n1 | Insoluble
14 | COc1ccc(-n2nnc(-c3ccccc3NC(=O)c3ccc(OC)c(OC)c3)n2)cc1 | Insoluble
15 | COc1ccccc1-n1nnc(-c2ccccc2NC(=O)c2ccc([N+](=O)[O-])cc2)n1 | Insoluble
16 | CCCc1ccc(-n2nnc(-c3ccccc3NC(=O)c3ccc([N+](=O)[O-])cc3)n2)cc1 | Insoluble
17 | Cc1ccc(-n2nnc(-c3ccccc3NC(=O)c3ccc([N+](=O)[O-])cc3)n2)cc1 | Insoluble
18 | Cc1ccc(-n2nnc(-c3ccccc3NC(=O)c3ccc(C(F)(F)F)cc3)n2)cc1 | Insoluble
19 | COc1ccc(C(=O)Nc2ccccc2-c2nnn(-c3ccccc3OC)n2)cc1 | Insoluble
20 | CCCc1ccc(C(=O)Nc2ccccc2-c2nnn(-c3ccc(OC)cc3)n2)cc1 | Insoluble
21 | COc1cccc(-n2nnc(-c3ccccc3NC(=O)c3ccc(C(F)(F)F)cc3)n2)c1 | Insoluble

Test system: not listed separately
Assay: Solubility in DMSO
Format: physicochemical
Conditions: not given

Row | Compound | solubility
22 | CCOc1ccc(-n2nnc(-c3ccccc3NC(=O)c3ccc(OC)c(OC)c3)n2)cc1 | > 10 mM
23 | COc1ccccc1-n1nnc(-c2ccccc2NC(=O)c2ccc(C(F)(F)F)cc2)n1 | > 10 mM
24 | COc1ccc(-n2nnc(-c3ccccc3NC(=O)c3ccc(OC)c(OC)c3)n2)cc1 | > 10 mM
25 | COc1ccccc1-n1nnc(-c2ccccc2NC(=O)c2ccc([N+](=O)[O-])cc2)n1 | > 10 mM
26 | CCCc1ccc(-n2nnc(-c3ccccc3NC(=O)c3ccc([N+](=O)[O-])cc3)n2)cc1 | > 10 mM
27 | Cc1ccc(-n2nnc(-c3ccccc3NC(=O)c3ccc([N+](=O)[O-])cc3)n2)cc1 | > 10 mM
28 | Cc1ccc(-n2nnc(-c3ccccc3NC(=O)c3ccc(C(F)(F)F)cc3)n2)cc1 | > 10 mM
29 | COc1ccc(C(=O)Nc2ccccc2-c2nnn(-c3ccccc3OC)n2)cc1 | > 10 mM
30 | CCCc1ccc(C(=O)Nc2ccccc2-c2nnn(-c3ccc(OC)cc3)n2)cc1 | > 10 mM
31 | COc1cccc(-n2nnc(-c3ccccc3NC(=O)c3ccc(C(F)(F)F)cc3)n2)c1 | > 10 mM

Test system: not listed separately
Assay: Intrinsic cytotoxicity against BCRP expressing MDCK2 cells assessed as reduction in cell viability after 72 hrs by MTT assay
Format: ADME, cell-based, Canis lupus familiaris, MDCK-II
Conditions: dog
Summary of the method: (§1)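 Cells are seeded at 3000/well and allowed to attach for 6 h at 37 °C, 5% CO2. They are then exposed to compound in medium, up to 100 μM final (DMSO ≤1.0%), for 72 h. Controls are medium alone (negative) and 10% DMSO (positive). MTT is added for 1 h, formazan is dissolved in DMSO, and absorbance is read at 570 nm minus 690 nm. Viability is expressed as % of the negative control, and GI50 comes from a variable-slope sigmoidal fit. n = 3, each in quadruplicate.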

Row | Compound | GI50 at 72 h
32 | CCCc1ccc(C(=O)Nc2ccccc2-c2nnn(-c3ccc(OC)cc3)n2)cc1 | 60.9 µM

Target: ATP-dependent translocase ABCB1 (Homo sapiens, UniProt P08183)
Sequence (P08183 whole entry): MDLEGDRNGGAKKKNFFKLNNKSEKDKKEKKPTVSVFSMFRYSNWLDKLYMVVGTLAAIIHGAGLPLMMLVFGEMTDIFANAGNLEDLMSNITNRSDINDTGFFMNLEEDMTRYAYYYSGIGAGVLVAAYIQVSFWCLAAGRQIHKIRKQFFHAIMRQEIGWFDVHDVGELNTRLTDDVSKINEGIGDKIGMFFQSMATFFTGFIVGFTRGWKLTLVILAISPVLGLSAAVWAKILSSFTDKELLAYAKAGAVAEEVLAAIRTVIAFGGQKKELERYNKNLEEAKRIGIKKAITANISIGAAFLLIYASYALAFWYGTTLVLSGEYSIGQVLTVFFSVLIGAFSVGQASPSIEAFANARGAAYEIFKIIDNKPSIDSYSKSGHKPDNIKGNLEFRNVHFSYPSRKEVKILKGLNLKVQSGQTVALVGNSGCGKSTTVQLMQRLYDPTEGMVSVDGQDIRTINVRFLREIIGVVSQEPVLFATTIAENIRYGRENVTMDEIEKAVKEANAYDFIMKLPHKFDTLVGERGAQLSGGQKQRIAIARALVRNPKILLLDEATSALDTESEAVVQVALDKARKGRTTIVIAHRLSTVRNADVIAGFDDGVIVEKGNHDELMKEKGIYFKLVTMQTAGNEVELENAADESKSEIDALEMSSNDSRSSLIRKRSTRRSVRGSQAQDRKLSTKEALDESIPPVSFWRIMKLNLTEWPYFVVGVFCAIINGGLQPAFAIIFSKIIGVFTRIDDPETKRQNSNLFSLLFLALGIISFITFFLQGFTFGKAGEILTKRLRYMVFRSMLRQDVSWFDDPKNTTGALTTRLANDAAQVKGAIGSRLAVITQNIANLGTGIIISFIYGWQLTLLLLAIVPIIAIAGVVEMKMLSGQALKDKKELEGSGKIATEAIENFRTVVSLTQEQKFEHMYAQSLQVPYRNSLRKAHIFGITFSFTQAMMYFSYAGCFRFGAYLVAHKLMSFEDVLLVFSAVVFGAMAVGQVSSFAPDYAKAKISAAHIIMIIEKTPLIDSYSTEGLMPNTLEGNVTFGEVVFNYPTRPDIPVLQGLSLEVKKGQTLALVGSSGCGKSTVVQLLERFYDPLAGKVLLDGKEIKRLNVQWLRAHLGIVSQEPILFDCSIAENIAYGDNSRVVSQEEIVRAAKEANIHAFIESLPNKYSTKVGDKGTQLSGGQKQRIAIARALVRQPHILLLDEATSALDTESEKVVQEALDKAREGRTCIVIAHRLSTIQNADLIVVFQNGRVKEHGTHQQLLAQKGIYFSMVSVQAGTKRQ
Assay: Inhibition of ABCB1 in human A2780adr cells pre-incubated for 30 mins followed by calcein AM addition and further incubated for 60 mins by calcein AM assay
Format: cell-based, A2780 ADR
Conditions: not given

Row | Compound | IC50
33 | CCOc1ccc(-n2nnc(-c3ccccc3NC(=O)c3ccc(OC)c(OC)c3)n2)cc1 | 32.8 µM
34 | COc1ccccc1-n1nnc(-c2ccccc2NC(=O)c2ccc(C(F)(F)F)cc2)n1 | 11 µM
35 | COc1ccc(-n2nnc(-c3ccccc3NC(=O)c3ccc(OC)c(OC)c3)n2)cc1 | 37.2 µM
36 | COc1ccc(C(=O)Nc2ccccc2-c2nnn(-c3ccccc3OC)n2)cc1 | 7.73 µM

Target: ABCB1 (P-gp) (Homo sapiens, UniProt P08183)
Sequence (P08183 whole entry): as above
Assay: Inhibition of ABCB1 in human A2780adr cells at 10 uM pre-incubated for 30 mins followed by calcein AM addition and further incubated for 60 mins by calcein AM assay
Format: cell-based, A2780 ADR
Conditions: probe calcein AM

Row | Compound | inhibition at 1 h, 10 µM
37 | CCOc1ccc(-n2nnc(-c3ccccc3NC(=O)c3ccc(OC)c(OC)c3)n2)cc1 | ≥ 25%
38 | COc1ccccc1-n1nnc(-c2ccccc2NC(=O)c2ccc(C(F)(F)F)cc2)n1 | ≥ 25%
39 | COc1ccc(-n2nnc(-c3ccccc3NC(=O)c3ccc(OC)c(OC)c3)n2)cc1 | ≥ 25%
40 | COc1ccccc1-n1nnc(-c2ccccc2NC(=O)c2ccc([N+](=O)[O-])cc2)n1 | < 25%
41 | CCCc1ccc(-n2nnc(-c3ccccc3NC(=O)c3ccc([N+](=O)[O-])cc3)n2)cc1 | < 25%
42 | Cc1ccc(-n2nnc(-c3ccccc3NC(=O)c3ccc([N+](=O)[O-])cc3)n2)cc1 | < 25%
43 | Cc1ccc(-n2nnc(-c3ccccc3NC(=O)c3ccc(C(F)(F)F)cc3)n2)cc1 | < 25%
44 | COc1ccc(C(=O)Nc2ccccc2-c2nnn(-c3ccccc3OC)n2)cc1 | ≥ 25%
45 | CCCc1ccc(C(=O)Nc2ccccc2-c2nnn(-c3ccc(OC)cc3)n2)cc1 | < 25%
46 | COc1cccc(-n2nnc(-c3ccccc3NC(=O)c3ccc(C(F)(F)F)cc3)n2)c1 | < 25%

Target: Multidrug resistance-associated protein 1 (Homo sapiens, UniProt P33527)
Sequence (P33527 whole entry): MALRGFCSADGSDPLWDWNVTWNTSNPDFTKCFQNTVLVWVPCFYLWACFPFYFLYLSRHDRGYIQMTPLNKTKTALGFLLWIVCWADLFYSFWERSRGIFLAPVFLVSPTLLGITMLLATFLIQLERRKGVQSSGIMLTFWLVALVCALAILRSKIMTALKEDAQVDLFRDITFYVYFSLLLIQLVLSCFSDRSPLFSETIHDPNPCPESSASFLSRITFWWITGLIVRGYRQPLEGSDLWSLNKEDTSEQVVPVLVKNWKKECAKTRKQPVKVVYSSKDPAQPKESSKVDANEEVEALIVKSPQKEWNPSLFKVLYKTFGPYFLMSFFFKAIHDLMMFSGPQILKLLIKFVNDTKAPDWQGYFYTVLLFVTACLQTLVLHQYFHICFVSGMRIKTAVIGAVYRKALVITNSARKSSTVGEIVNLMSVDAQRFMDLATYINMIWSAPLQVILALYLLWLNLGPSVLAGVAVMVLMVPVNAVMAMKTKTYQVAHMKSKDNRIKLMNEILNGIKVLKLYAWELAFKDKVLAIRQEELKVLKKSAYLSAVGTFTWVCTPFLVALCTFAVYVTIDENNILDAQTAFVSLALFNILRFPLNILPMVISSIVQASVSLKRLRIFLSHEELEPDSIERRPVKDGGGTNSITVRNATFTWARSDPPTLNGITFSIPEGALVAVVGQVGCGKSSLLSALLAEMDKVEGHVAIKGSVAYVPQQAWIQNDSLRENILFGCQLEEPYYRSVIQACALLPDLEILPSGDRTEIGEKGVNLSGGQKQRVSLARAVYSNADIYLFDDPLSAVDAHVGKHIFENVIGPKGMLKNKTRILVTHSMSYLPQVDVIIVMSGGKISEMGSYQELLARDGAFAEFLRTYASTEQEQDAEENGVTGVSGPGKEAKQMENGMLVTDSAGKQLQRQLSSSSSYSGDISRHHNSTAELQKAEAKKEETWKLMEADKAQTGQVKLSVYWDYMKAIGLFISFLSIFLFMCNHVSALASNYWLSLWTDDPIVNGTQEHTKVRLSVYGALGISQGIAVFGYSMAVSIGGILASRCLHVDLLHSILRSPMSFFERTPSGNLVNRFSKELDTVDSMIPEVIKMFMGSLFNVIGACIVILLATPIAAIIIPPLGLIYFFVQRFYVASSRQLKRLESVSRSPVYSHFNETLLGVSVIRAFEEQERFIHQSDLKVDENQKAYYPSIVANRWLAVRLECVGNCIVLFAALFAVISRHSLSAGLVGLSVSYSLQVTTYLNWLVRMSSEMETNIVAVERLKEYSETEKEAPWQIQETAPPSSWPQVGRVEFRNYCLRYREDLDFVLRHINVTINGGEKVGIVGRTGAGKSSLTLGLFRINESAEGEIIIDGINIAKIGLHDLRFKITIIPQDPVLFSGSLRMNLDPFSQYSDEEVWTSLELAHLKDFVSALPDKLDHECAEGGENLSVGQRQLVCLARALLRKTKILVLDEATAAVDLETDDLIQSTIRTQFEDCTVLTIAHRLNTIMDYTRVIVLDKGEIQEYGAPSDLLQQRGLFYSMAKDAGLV
Assay: Inhibition of MRP1 in human H69AR cells at 10 uM pre-incubated for 30 mins followed by calcein AM addition and further incubated for 60 mins by calcein AM assay
Conditions: 1 h

Row | Compound | inhibition (INH)
47 | CCOc1ccc(-n2nnc(-c3ccccc3NC(=O)c3ccc(OC)c(OC)c3)n2)cc1 | Not Active
48 | COc1ccccc1-n1nnc(-c2ccccc2NC(=O)c2ccc(C(F)(F)F)cc2)n1 | Not Active
49 | COc1ccc(-n2nnc(-c3ccccc3NC(=O)c3ccc(OC)c(OC)c3)n2)cc1 | Not Active
50 | COc1ccccc1-n1nnc(-c2ccccc2NC(=O)c2ccc([N+](=O)[O-])cc2)n1 | Not Active
51 | CCCc1ccc(-n2nnc(-c3ccccc3NC(=O)c3ccc([N+](=O)[O-])cc3)n2)cc1 | Not Active
52 | Cc1ccc(-n2nnc(-c3ccccc3NC(=O)c3ccc([N+](=O)[O-])cc3)n2)cc1 | Not Active
53 | Cc1ccc(-n2nnc(-c3ccccc3NC(=O)c3ccc(C(F)(F)F)cc3)n2)cc1 | Not Active
54 | COc1ccc(C(=O)Nc2ccccc2-c2nnn(-c3ccccc3OC)n2)cc1 | Not Active
55 | CCCc1ccc(C(=O)Nc2ccccc2-c2nnn(-c3ccc(OC)cc3)n2)cc1 | Not Active
56 | COc1cccc(-n2nnc(-c3ccccc3NC(=O)c3ccc(C(F)(F)F)cc3)n2)c1 | Not Active

Target: T2, BCRP (ABCG2) (Homo sapiens, UniProt Q9UNQ0)
T2 sequence (Q9UNQ0 whole entry): T1 sequence (Q9UNQ0 whole entry)
Assay: Inhibition of GFP-tagged human BCRP expressed in MDCK2 cells pre-incubated for 30 mins followed by Hoechst 33342 addition and further incubated for 120 mins by Hoechst 33342 accumulation assay relative to XR9577
Format: cell-based, MDCK-II
Conditions: MDCK2 cells expressing GFP-tagged human BCRP, probe Hoechst 33342, read-out: Imax

Row | Compound | Emax at 2 h
57 | CCOc1ccc(-n2nnc(-c3ccccc3NC(=O)c3ccc(OC)c(OC)c3)n2)cc1 | 106%
58 | COc1ccccc1-n1nnc(-c2ccccc2NC(=O)c2ccc(C(F)(F)F)cc2)n1 | 100%
59 | COc1ccc(-n2nnc(-c3ccccc3NC(=O)c3ccc(OC)c(OC)c3)n2)cc1 | 107%
60 | COc1ccccc1-n1nnc(-c2ccccc2NC(=O)c2ccc([N+](=O)[O-])cc2)n1 | 102%
61 | CCCc1ccc(-n2nnc(-c3ccccc3NC(=O)c3ccc([N+](=O)[O-])cc3)n2)cc1 | 63%
62 | Cc1ccc(-n2nnc(-c3ccccc3NC(=O)c3ccc([N+](=O)[O-])cc3)n2)cc1 | 71%
63 | Cc1ccc(-n2nnc(-c3ccccc3NC(=O)c3ccc(C(F)(F)F)cc3)n2)cc1 | 65%
64 | COc1ccc(C(=O)Nc2ccccc2-c2nnn(-c3ccccc3OC)n2)cc1 | 88%
65 | CCCc1ccc(C(=O)Nc2ccccc2-c2nnn(-c3ccc(OC)cc3)n2)cc1 | 91%
66 | COc1cccc(-n2nnc(-c3ccccc3NC(=O)c3ccc(C(F)(F)F)cc3)n2)c1 | 100%

Test system: not listed separately
Assay: Intrinsic cytotoxicity against wild type MDCK2 cells assessed as reduction in cell viability after 72 hrs by MTT assay
Format: cell-based, Canis lupus familiaris, MDCK-II
Conditions: dog
Summary of the method: as §1

Row | Compound | GI50 at 72 h
67 | CCCc1ccc(C(=O)Nc2ccccc2-c2nnn(-c3ccc(OC)cc3)n2)cc1 | 77.6 µM

Target: T2, BCRP (ABCG2)
Assay: Potency index, ratio of IC50 for Ko143 to IC50 for compound against GFP-tagged human BCRP expressed in MDCK2 cells by Hoechst 33342 accumulation assay
Format: cell-based
Conditions: MDCK2 cells expressing GFP-tagged human BCRP, probe Hoechst 33342, read-out: Ratio IC50

Row | Compound | selectivity ratio
68 | CCCc1ccc(C(=O)Nc2ccccc2-c2nnn(-c3ccc(OC)cc3)n2)cc1 | 2

Test system: not listed separately
Assay: Ratio of GI50 for wild type MDCK2 cells by MTT assay to IC50 for GFP-tagged human BCRP expressed in MDCK2 cells by Hoechst 33342 accumulation assay
Design: species or system MDCK-II
Conditions: not given
Summary of the method: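 Ratio of two values. […] Read at 570/690 nm as % of medium control; n = 3, each in quadruplicate. IC50 came from Hoechst 33342 accumulation in MDCK II BCRP-GFP cells: 2 h at 37 °C, steady-state fluorescence, four-parameter fit.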

Row | Compound | Ratio
69 | CCCc1ccc(C(=O)Nc2ccccc2-c2nnn(-c3ccc(OC)cc3)n2)cc1 | 1000
